Converted amounts (≈) assume the structure as drawn.
What was measured:
[1] = system: Mycobacterium tuberculosis; assay: Antimycobacterial activity against Mycobacterium tuberculosis H37Ra at 100 ug/mL by microplate Alamar blue assay; type: functional
In short: (§1)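 MABA with M. bovis BCG, M. tuberculosis H37Ra or M. avium ATCC 25291. DMSO stocks (10 mg/mL) diluted in 7H9GC; final inoculum 2.5 × 10⁵ CFU/mL. Incubated 6 days, then alamar blue plus Tween 80 added and read by fluorescence after about 24 h. […]. Tested in triplicate at 100, 50, 10 and 1 µg/mL; two experiments, mean reported.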

Bacillus subtilis [2] = assay: Antibacterial activity against Bacillus subtilis ATCC 6633 after 16 to 20 hrs by broth microdilution method; type: functional; settings: for MIC: Bacillus subtilis, ATCC 6633
In short: (§2)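 Broth microdilution MIC. Exponentially growing bacteria diluted in sterile liquid medium to a final inoculum of 1 × 10⁴ CFU/mL. Cultured with compound dilutions for 16-20 h; compounds tested at 100, 50, 10 and 1 µg/mL. MIC taken as the concentration giving 100% inhibition of bacterial growth.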

Mycobacterium avium [3] = assay: Antimycobacterial activity against Mycobacterium avium ATCC 25291 at 100 ug/mL by microplate Alamar blue assay; type: functional; in short: as §1
Streptococcus pneumoniae [4] = assay: Antibacterial activity Streptococcus pneumoniae ATCC 49619 after 16 to 20 hrs by broth microdilution method; type: functional; settings: for MIC: Streptococcus pneumoniae, ATCC 49619; in short: as §2
Staphylococcus aureus [5] = assay: Antibacterial activity against Staphylococcus aureus ATCC 25923 after 16 to 20 hrs by broth microdilution method; type: functional; settings: for MIC: Staphylococcus aureus, ATCC 25923; in short: as §2
[6] = system: Staphylococcus epidermidis; assay: Antibacterial activity against Staphylococcus epidermidis ATCC 14990 after 16 to 20 hrs by broth microdilution method; type: functional; settings: for MIC: Staphylococcus epidermidis, ATCC 14990; in short: as §2
Proteus vulgaris = assay: Antibacterial activity against Proteus vulgaris ATCC 49132 after 16 to 20 hrs by broth microdilution method; type: functional; in short: as §2
Vero = assay: Toxicity against Vero cells after 3 days by MTT test; type: cell-based; settings: chlorocebus sabaeus, 72 h
In short: (§3)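 MTT viability assay. Vero or HFF cells seeded at 2.5 × 10⁵ cells/well and left to attach 6-8 h. Exposed to compound at 100, 50, 25, 12.5, 6.3 and 1.5 µg/mL for 3 days at 37 °C, with a DMSO control. MTT added for 4 h, then solubilized overnight; absorbance read at 560-650 nm.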

Listeria monocytogenes [7] = assay: Antibacterial activity Listeria monocytogenes ATCC 15313 after 16 to 20 hrs by broth microdilution method; type: functional; settings: for MIC: Listeria monocytogenes, ATCC 15313; in short: as §2
[8] = system: Mycobacterium tuberculosis; assay: Antimycobacterial activity against Mycobacterium tuberculosis H37Ra at 10 ug/mL by microplate Alamar blue assay; type: functional; in short: as §1
Enterococcus faecalis [9] = assay: Antibacterial activity Enterococcus faecalis ATCC 29212 after 16 to 20 hrs by broth microdilution method; type: functional; settings: for MIC: Enterococcus faecalis, ATCC 29212; in short: as §2
Mycobacterium avium [10] = assay: Antimycobacterial activity against Mycobacterium avium ATCC 25291 by microplate Alamar blue assay; type: functional
In short: (§4)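 Same alamar blue microplate setup (7H9GC, 2.5 × 10⁵ CFU/mL, 6 days, then dye read after about 24 h), using 2-fold compound dilutions. MIC90 is the lowest concentration giving about 90% inhibition relative to bacteria-only wells after background subtraction. Visual MIC is the lowest concentration preventing the blue-to-pink change.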

Escherichia coli [11] = assay: Antibacterial activity against Escherichia coli ATCC 25922 after 16 to 20 hrs by broth microdilution method; type: functional; settings: for MIC: Escherichia coli, ATCC 25922; in short: as §2
Streptococcus pyogenes [12] = assay: Antibacterial activity Streptococcus pyogenes ATCC 19615 after 16 to 20 hrs by broth microdilution method; type: functional; settings: for MIC: Streptococcus pyogenes, ATCC 19615; in short: as §2
[13] = system: Mycobacterium tuberculosis; assay: Antimycobacterial activity against Mycobacterium tuberculosis H37Ra at 50 ug/mL by microplate Alamar blue assay; type: functional; in short: as §1
Salmonella typhimurium [14] = assay: Antibacterial activity against Salmonella Typhimurium after 16 to 20 hrs by broth microdilution method; type: functional, Salmonella enterica subsp. enterica serovar Typhimurium; settings: for MIC: Salmonella enterica; in short: as §2
Klebsiella aerogenes [15] = assay: Antibacterial activity against Enterobacter aerogenes after 16 to 20 hrs by broth microdilution method; type: functional; settings: for MIC: Klebsiella aerogenes; in short: as §2
Pseudomonas aeruginosa [16] = assay: Antibacterial activity against Pseudomonas aeruginosa […] after 16 to 20 hrs by broth microdilution method; type: functional; settings: for MIC: Pseudomonas aeruginosa, ATCC 13048; in short: as §2
[17] = Toxicity against human foreskin fibroblast cells after 3 days by MTT test; type: cell-based; in short: as §3
[18] = system: Mycobacterium tuberculosis; assay: Antimycobacterial activity against Mycobacterium tuberculosis H37Ra at 1ug/mL by microplate Alamar blue assay; type: functional; in short: as §1
Mycobacterium avium [19] = assay: Antimycobacterial activity against Mycobacterium avium ATCC 25291 at 50 ug/mL by microplate Alamar blue assay; type: functional; in short: as §1
[20] = system: Mycobacterium tuberculosis; assay: Antimycobacterial activity against Mycobacterium tuberculosis H37Ra by microplate Alamar blue assay; type: functional; in short: as §4
Mycobacterium avium [21] = assay: Antimycobacterial activity against Mycobacterium avium ATCC 25291 at 2 ug/mL by microplate Alamar blue assay; type: functional
Klebsiella aerogenes [22] = assay: Antibacterial activity against Enterobacter aerogenes at 1 ug/ml after 16 to 20 hrs by broth microdilution method; type: functional
Streptococcus pyogenes [23] = assay: Antibacterial activity Streptococcus pyogenes ATCC 19615 at 1 ug/ml after 16 to 20 hrs by broth microdilution method; type: functional
Escherichia coli [24] = assay: Antibacterial activity against Escherichia coli ATCC 25922 at 1 ug/ml after 16 to 20 hrs by broth microdilution method; type: functional
Bacillus subtilis [25] = assay: Antibacterial activity against Bacillus subtilis ATCC 6633 at 1 ug/ml after 16 to 20 hrs by broth microdilution method; type: functional
[26] = system: Staphylococcus epidermidis; assay: Antibacterial activity against Staphylococcus epidermidis ATCC 14990 at 1 ug/ml after 16 to 20 hrs by broth microdilution method; type: functional
Salmonella typhimurium [27] = assay: Antibacterial activity against Salmonella Typhimurium at 1 ug/ml after 16 to 20 hrs by broth microdilution method; type: functional, Salmonella enterica subsp. enterica serovar Typhimurium; settings: Salmonella enterica
Staphylococcus aureus [28] = assay: Antibacterial activity against Staphylococcus aureus ATCC 25923 at 1 ug/ml after 16 to 20 hrs by broth microdilution method; type: functional
Listeria monocytogenes [29] = assay: Antibacterial activity Listeria monocytogenes ATCC 15313 at 1 ug/ml after 16 to 20 hrs by broth microdilution method; type: functional
Pseudomonas aeruginosa [30] = assay: Antibacterial activity against Pseudomonas aeruginosa […] at 1 ug/ml after 16 to 20 hrs by broth microdilution method; type: functional
Streptococcus pneumoniae [31] = assay: Antibacterial activity Streptococcus pneumoniae ATCC 49619 at 1 ug/ml after 16 to 20 hrs by broth microdilution method; type: functional
Enterococcus faecalis [32] = assay: Antibacterial activity Enterococcus faecalis ATCC 29212 at 1 ug/ml after 16 to 20 hrs by broth microdilution method; type: functional

## CCCCCCCCCCC#Cc1cn([C@@H]2O[C@H](CO)[C@@H](O)[C@H]2F)c(=O)[nH]c1=O
[1]
  inhibition at 100 µg/mL: 100%
Bacillus subtilis [2]
  MIC: > 100 mg/L
Mycobacterium avium [3]
  inhibition at 100 µg/mL: 100%
Streptococcus pneumoniae [4]
  Inhibition: 100%
  MIC: 100 mg/L (≈ 244 µM)
Staphylococcus aureus [5]
  Inhibition: 100%
  MIC: 100 mg/L (≈ 244 µM)
[6]
  Inhibition: 100%
  MIC: 100 mg/L (≈ 244 µM)
Proteus vulgaris
  MIC: > 100 mg/L
Vero
  CC10: > 100 mg/L
Listeria monocytogenes [7]
  Inhibition: 100%
  MIC: 100 mg/L (≈ 244 µM)
[8]
  inhibition at 10 µg/mL: 100%
Enterococcus faecalis [9]
  Inhibition: 100%
  MIC: 100 mg/L (≈ 244 µM)
Mycobacterium avium [10]
  MIC90: 50 mg/L (≈ 122 µM)
Escherichia coli [11]
  MIC: > 100 mg/L
Streptococcus pyogenes [12]
  Inhibition: 100%
  MIC: 100 mg/L (≈ 244 µM)
[13]
  inhibition at 50 µg/mL: 100%
Salmonella typhimurium [14]
  MIC: > 100 mg/L
Klebsiella aerogenes [15]
  MIC: > 100 mg/L
Pseudomonas aeruginosa [16]
  MIC: > 100 mg/L
[17]
  CC50 at 72 h: > 100 mg/L
[18]
  inhibition at 1 µg/mL: 70%
Mycobacterium avium [19]
  inhibition at 50 µg/mL: 50%
[20]
  MIC90: 1 mg/L (≈ 2.44 µM)

## CCCCCCCCCCCC#Cc1cn([C@@H]2O[C@H](CO)[C@@H](O)[C@H]2F)c(=O)[nH]c1=O
[1]
  inhibition at 100 µg/mL: 100%
Bacillus subtilis [2]
  MIC: > 100 mg/L
Mycobacterium avium [3]
  inhibition at 100 µg/mL: 100%
Streptococcus pneumoniae [4]
  Inhibition: 100%
  MIC: 100 mg/L (≈ 236 µM)
Staphylococcus aureus [5]
  Inhibition: 100%
  MIC: 100 mg/L (≈ 236 µM)
[6]
  Inhibition: 100%
  MIC: 100 mg/L (≈ 236 µM)
Proteus vulgaris
  MIC: > 100 mg/L
Vero
  CC10: > 100 mg/L
Listeria monocytogenes [7]
  Inhibition: 100%
  MIC: 100 mg/L (≈ 236 µM)
[8]
  inhibition at 10 µg/mL: 100%
Enterococcus faecalis [9]
  Inhibition: 100%
  MIC: 100 mg/L (≈ 236 µM)
Mycobacterium avium [10]
  MIC90: 50 mg/L (≈ 118 µM)
Escherichia coli [11]
  MIC: > 100 mg/L
Streptococcus pyogenes [12]
  Inhibition: 100%
  MIC: 100 mg/L (≈ 236 µM)
[13]
  inhibition at 50 µg/mL: 100%
Salmonella typhimurium [14]
  MIC: > 100 mg/L
Klebsiella aerogenes [15]
  MIC: > 100 mg/L
Pseudomonas aeruginosa [16]
  MIC: > 100 mg/L
[17]
  CC50 at 72 h: > 100 mg/L
[18]
  inhibition at 1 µg/mL: 90%
Mycobacterium avium [19]
  inhibition at 50 µg/mL: 50%
[20]
  MIC90: 1 mg/L (≈ 2.36 µM)

## CC[C@H]1OC(=O)[C@H](C)[C@@H](O[C@H]2C[C@@](C)(OC)[C@@H](O)[C@H](C)O2)[C@H](C)[C@@H](O[C@@H]2O[C@H](C)C[C@H](N(C)C)[C@H]2O)[C@](C)(OC)C[C@@H](C)C(=O)[C@H](C)[C@@H](O)[C@]1(C)O [CLARITHROMYCIN]
Mycobacterium avium [21]
  inhibition at 2 µg/mL: 95%
Mycobacterium avium [10]
  MIC90: 2 mg/L (≈ 2.67 µM)

## CO[C@H]1/C=C/O[C@@]2(C)Oc3c(C)c(O)c4c(O)c(c(/C=N/N5CCN(C)CC5)c(O)c4c3C2=O)NC(=O)/C(C)=C\C=C\[C@H](C)[C@H](O)[C@@H](C)[C@@H](O)[C@@H](C)[C@H](OC(C)=O)[C@@H]1C [RIFAMPIN]
Bacillus subtilis [2]
  Inhibition: 100%
Staphylococcus aureus [5]
  Inhibition: 100%
[6]
  Inhibition: 100%
Proteus vulgaris
  MIC: > 100 mg/L
Mycobacterium avium [21]
  inhibition at 2 µg/mL: 90%
Klebsiella aerogenes [22]
  inhibition at 1 µg/mL: 100%
Listeria monocytogenes [7]
  Inhibition: 100%
Streptococcus pyogenes [23]
  inhibition at 1 µg/mL: 100%
Escherichia coli [24]
  inhibition at 1 µg/mL: 100%
Mycobacterium avium [10]
  MIC90: 2 mg/L (≈ 2.43 µM)
Escherichia coli [11]
  Inhibition: 100%
  MIC: 100 mg/L (≈ 122 µM)
Bacillus subtilis [25]
  inhibition at 1 µg/mL: 100%
[26]
  inhibition at 1 µg/mL: 100%
Salmonella typhimurium [27]
  inhibition at 1 µg/mL: 100%
Staphylococcus aureus [28]
  inhibition at 1 µg/mL: 100%
Streptococcus pyogenes [12]
  Inhibition: 100%
Salmonella typhimurium [14]
  Inhibition: 100%
  MIC: > 100 mg/L
Klebsiella aerogenes [15]
  Inhibition: 100%
  MIC: > 100 mg/L
Pseudomonas aeruginosa [16]
  Inhibition: 100%
  MIC: > 100 mg/L
Listeria monocytogenes [29]
  inhibition at 1 µg/mL: 100%
Pseudomonas aeruginosa [30]
  inhibition at 1 µg/mL: 100%
[20]
  MIC90: 0.5 mg/L (≈ 0.608 µM)

## CN[C@H](CC(C)C)C(=O)N[C@H]1C(=O)N[C@@H](CC(N)=O)C(=O)N[C@H]2C(=O)N[C@H]3C(=O)N[C@H](C(=O)N[C@H](C(=O)O)c4cc(O)cc(O)c4-c4cc3ccc4O)[C@H](O)c3ccc(c(Cl)c3)Oc3cc2cc(c3O[C@@H]2O[C@H](CO)[C@@H](O)[C@H](O)[C@H]2O[C@H]2C[C@](C)(N)[C@H](O)[C@H](C)O2)Oc2ccc(cc2Cl)[C@H]1O [VANCOMYCIN]
Bacillus subtilis [2]
  Inhibition: 50%
Streptococcus pneumoniae [31]
  inhibition at 1 µg/mL: 100%
Streptococcus pneumoniae [4]
  Inhibition: 100%
[6]
  Inhibition: 50%
Enterococcus faecalis [32]
  inhibition at 1 µg/mL: 100%
Proteus vulgaris
  MIC: > 100 mg/L
Listeria monocytogenes [7]
  Inhibition: 100%
Enterococcus faecalis [9]
  Inhibition: 100%
Streptococcus pyogenes [23]
  inhibition at 1 µg/mL: 100%
Escherichia coli [11]
  MIC: > 100 mg/L
Bacillus subtilis [25]
  inhibition at 1 µg/mL: 50%
[26]
  inhibition at 1 µg/mL: 50%
Salmonella typhimurium [27]
  inhibition at 1 µg/mL: 50%
Streptococcus pyogenes [12]
  Inhibition: 100%
Salmonella typhimurium [14]
  Inhibition: 50%
Klebsiella aerogenes [15]
  MIC: > 100 mg/L
Pseudomonas aeruginosa [16]
  MIC: > 100 mg/L
Listeria monocytogenes [29]
  inhibition at 1 µg/mL: 100%
